Columns and labels:
[1] = test system: Mus musculus; assay: Tumor size of subcutaneously implanted SCC-VII squamous cell carcinoma in mice on day 7; details: route subcutaneous
[2] = test system: 786-0; assay: cells; details: Homo sapiens
[3] = test system: NCI-H23; assay: The IC50 value was measured on NCl-H23 cell line in NSCL tumor type.; type: functional, cell-based; details: Homo sapiens
Outline: (§1)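 Standard NCI cell-line panel protocol. Cells plated in 96-well format and treated continuously with drug for 48 h. Total protein stained with Sulforhodamine B and IC50 derived.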

[4] = test system: NCI-H460; assay: The IC50 value was measured on NCl-H460 cell line in NSCL tumor type; type: functional, cell-based; details: Homo sapiens
Outline: as §1

[5] = test system: Mus musculus; assay: Tumor size of subcutaneously implanted SCC-VII squamous cell carcinoma in mice on day 0; details: route subcutaneous
[6] = test system: OVCAR-8; assay: The IC50 value was measured on OVCAR-8 cell line in ovarian tumor type.; type: functional, cell-based; details: Homo sapiens
Outline: as §1

[7] = test system: UO-31; assay: The IC50 value was measured on UO-31 cell line in renal tumor type.; type: functional, cell-based; details: Homo sapiens
Outline: as §1

[8] = test system: NCI-H522; assay: The IC50 value was measured on NCl-H522 cell line in NSCL tumor type.; type: functional, cell-based; details: Homo sapiens
Outline: as §1

[9] = test system: OVCAR-3; assay: The IC50 value was measured on OVCAR-3 cell line in ovarian tumor t; type: functional, cell-based; details: Homo sapiens
Outline: as §1

[10] = test system: Mus musculus; assay: Time to reach 10 mm Tumor size of subcutaneously implanted SCC-VII squamous cell carcinoma in mice; details: route subcutaneous
[11] = test system: SF-539; assay: The IC50 value was measured on SF-539 cell line in CNS tumor type.; type: functional, cell-based; details: Homo sapiens
Outline: as §1

[12] = test system: ACHN; assay: The IC50 value was measured on ACHN cell line in renal tumor type.; type: functional, cell-based; details: Homo sapiens
Outline: as §1

[13] = test system: SK-MEL-5; assay: The IC50 value was measured on SK-MEL-5 cell line in melanoma tumor type.; type: functional, cell-based; details: Homo sapiens
Outline: as §1

[14] = test system: SNB-75; assay: The IC50 value was measured on SNB-75 cell line in CNS tumor type.; type: functional, cell-based; details: Homo sapiens
Outline: as §1

[15] = test system: A549; assay: In vitro antitumor activity against A549 human non-small lung carcinoma cells containing 10% fetal bovine serum; type: functional, cell-based
Outline: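 Cells plated at 2000-3000/well in RPMI with 10% fetal bovine serum and left to adhere for 24 h at 37 °C in humidified 5% CO2. Drug (0.1-1000 nM) then added for a further 72 h of continuous exposure. Sulforhodamine B staining read-out. Growth taken as % of untreated controls and plotted against log drug concentration to give IC50.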

[16] = test system: DU-145; assay: The IC50 value was measured on DU-145 cell line in prostate tumor type.; type: functional, cell-based; details: Homo sapiens
Outline: as §1

[17] = test system: SW-620; assay: The IC50 value was measured on SW-620 cell line in colon tumor type.; type: functional, cell-based; details: Homo sapiens
Outline: as §1

[18] = test system: PC-3; assay: The IC50 value was measured on PC-3 cell line in prostate tumor type.; type: functional, cell-based; details: Homo sapiens
Outline: as §1

[19] = test system: KM12; assay: The IC50 value was measured on KM-12 cell line in colon tumor type.; type: functional, cell-based; details: Homo sapiens
Outline: as §1

[20] = test system: Malme-3M; assay: The IC50 value was measured on MALME-3M cell line in melanoma tumor type; type: functional, cell-based; details: Homo sapiens
Outline: as §1

[21] = test system: LOX IMVI; assay: The IC50 value was measured on LOX IMVI cell line in melanoma tumor ty; type: functional, cell-based; details: Homo sapiens
Outline: as §1

[22] = test system: HCT-15; assay: The IC50 value was measured on HCT-15 cell line in colon tumor type.; type: functional, cell-based; details: Homo sapiens
Outline: as §1

[23] = test system: NCI/ADR-RES; assay: The IC50 value was measured on MCF7-ADR cell line in breast tumor type.; type: functional, cell-based; details: Homo sapiens
Outline: as §1

[24] = test system: EKVX; assay: The IC50 value was measured on EKVX cell line in NSCL tumor type.; type: functional, cell-based; details: Homo sapiens
Outline: as §1

[25] = test system: HCT-116; assay: The IC50 value was measured on HCT116 cell line in colon tumor type.; type: functional, cell-based; details: Homo sapiens
Outline: as §1

[26] = test system: HT-29; assay: The IC50 value was measured on HT-29 cell line in colon tumor type.; type: functional, cell-based; details: Homo sapiens
Outline: as §1

[27] = test system: OVCAR-5; assay: The IC50 value was measured on OVCAR-5 cell line in ovarian tumor type.; type: functional, cell-based; details: Homo sapiens
Outline: as §1

[28] = test system: Mus musculus; assay: Tumor growth delay of subcutaneously implanted SCC-VII squamous cell carcinoma in mice; details: route subcutaneous
[29] = test system: SCC-25; assay: In vitro antitumor activity against SCC25 human head and neck squamous carcinoma cells containing 10% fetal bovine serum; type: functional, cell-based
Outline: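 Clonogenic assay. Cells kept in Dulbecco's MEM with 10% FBS and hydrocortisone (400 µg/L). Exponential-phase cells preincubated without drug for 48 h, exposed to 0.01-5000 nM for 72 h, then replated in fresh medium. After 14 days, colonies of ≥5 cells stained with crystal violet and counted. Survival taken as % of untreated controls and IC50 estimated from a log-log plot. Replicate plates, at least three separate days.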

[30] = test system: MCF7; assay: The IC50 value was measured on MCF-7 cell line in breast tumor type; type: functional, cell-based; details: Homo sapiens
Outline: as §1

[31] = test system: SF-268; assay: The IC50 value was measured on SF-268 cell line in CNS tumor type.; type: functional, cell-based; details: Homo sapiens
Outline: as §1

[32] = test system: UACC-62; assay: The IC50 value was measured on UACC-62 cell line in melanoma tumor type.; type: functional, cell-based; details: Homo sapiens
Outline: as §1

[33] = test system: SK-MEL-28; assay: The IC50 value was measured on SKMEL-28 cell line in melanoma tumor type.; type: functional, cell-based; details: Homo sapiens
Outline: as §1

[34] = biological target: T1, Dihydrofolate reductase (Homo sapiens) (UniProt P00374)
T1 sequence (whole entry): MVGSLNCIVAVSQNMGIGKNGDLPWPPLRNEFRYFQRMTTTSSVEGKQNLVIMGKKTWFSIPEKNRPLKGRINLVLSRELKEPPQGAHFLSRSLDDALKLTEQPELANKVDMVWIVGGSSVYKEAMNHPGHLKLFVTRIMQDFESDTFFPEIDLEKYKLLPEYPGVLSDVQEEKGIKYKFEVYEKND

[35] = test system: LOX IMVI; assay: The IC50 value was measured on LOX […] cell line in melanoma tumor ty; type: functional, cell-based; details: Homo sapiens
Outline: as §1

[36] = test system: OVCAR-3; assay: The IC50 value was measured on OVCAR-3 cell line in ovarian tumor; type: functional, cell-based; details: Homo sapiens
Outline: as §1

[37] = test system: 786-0; assay: The IC50 value was measured on 786-0 cell line in ovarian tumor; type: functional, cell-based; details: Homo sapiens, in the assay text read “renal” for “ovarian”
Outline: as §1

[38] = test system: 786-0; assay: The IC50 value was measured on 786-0 cell line in ovarian tumor t; type: functional, cell-based; details: Homo sapiens, in the assay text read “renal” for “ovarian”
Outline: as §1

SMILES	IC50 [3] [µM]	IC50 [4] [µM]	IC50 [6] [µM]	IC50 [7] [µM]	IC50 [8] [µM]	IC50 [11] [µM]	IC50 [12] [µM]	IC50 [13] [µM]	IC50 [15] [µM]	IC50 [16] [µM]	IC50 [17] [µM]	IC50 [18] [µM]	IC50 [19] [µM]	IC50 [20] [µM]	IC50 [22] [µM]	IC50 [23] [µM]	IC50 [24] [µM]	IC50 [25] [µM]	IC50 [29] [µM]	IC50/[E] (nM milliunit-1) [34]	other results
CN(Cc1cnc2nc(N)nc(N)c2n1)c1ccc(C(=O)N[C@@H](CCC(=O)O)C(=O)O)cc1 [METHOTREXATE]	0.043	0.028	0.031	0.191	0.229	0.035	0.04	0.087	0.023	0.023	0.033	0.002	0.042	> 1	0.03	0.078	> 1	0.03	0.027	–	Tumor size [1]: 7.3 mm; IC50 [2]: 0.033 µM; Tumor size [5]: 1.6 mm; IC50 [9]: 0.398 µM; Time [10]: 12 days; IC50 [14]: > 10 µM; IC50 [21]: 0.026 µM; IC50 [26]: 0.032 µM; IC50 [27]: > 1 µM; TGD [28]: 5 days; IC50 [30]: 0.036 µM; IC50 [31]: 0.052 µM; IC50 [32]: 0.028 µM; IC50 [33]: > 1 µM
Nc1nc(N)c2nc(CNc3ccc(C(=O)NC(CNC(=O)c4ccccc4C(=O)O)C(=O)O)cc3)cnc2n1 (stereo unspecified)	–	–	–	–	–	–	–	–	0.023	–	–	–	–	–	–	–	–	–	–	3.5	–
Nc1nc(N)c2nc(CNc3ccc(C(=O)NC(CCCNC(=O)c4ccc(C(=O)O)cc4)C(=O)O)cc3)cnc2n1 (stereo unspecified)	–	–	–	–	–	–	–	–	3.3	–	–	–	–	–	–	–	–	–	0.072	2.8	–
Nc1nc(N)c2nc(CNc3ccc(C(=O)NC(CCCNC(=O)c4cccc(C(=O)O)c4)C(=O)O)cc3)cnc2n1 (stereo unspecified)	–	–	–	–	–	–	–	–	0.045	–	–	–	–	–	–	–	–	–	0.0029	2.2	–
Nc1nc(N)c2nc(CNc3ccc(C(=O)NC(CCCCNC(=O)c4ccccc4C(=O)O)C(=O)O)cc3)cnc2n1 (stereo unspecified)	0.0092	0.0042	0.0059	0.0078	> 1	0.026	0.0052	0.091	0.0052	0.0091	0.0034	0.005	0.0049	> 1	0.0052	0.0091	0.036	0.0006	–	–	IC50 [35]: 0.0009 µM; IC50 [9]: > 1 µM; IC50 [26]: 0.0057 µM; IC50 [27]: > 1 µM; IC50 [30]: 0.005 µM; IC50 [31]: 0.0084 µM; IC50 [32]: > 1 µM; IC50 [33]: > 1 µM
Nc1nc(N)c2nc(CNc3ccc(C(=O)NC(CCCNC(=O)c4ccccc4C(=O)O)C(=O)O)cc3)cnc2n1 (stereo unspecified)	0.0044	0.0005	0.0024	0.0055	0.023	0.0037	0.0024	0.006	0.0013	0.0095	0.0019	> 0.1	0.0032	0.002	0.0012	0.0027	0.023	0.0003	0.0003	2	Tumor size [1]: 6.8 mm; Tumor size [5]: 2.1 mm; Time [10]: 12 days; IC50 [14]: > 10 µM; IC50 [21]: 0.0004 µM; IC50 [36]: > 0.1 µM; IC50 [26]: 0.0012 µM; IC50 [27]: 0.0025 µM; IC50 [37]: 0.0006 µM; TGD [28]: 5 days; IC50 [30]: 0.0036 µM; IC50 [31]: 0.0025 µM; IC50 [32]: 0.0018 µM; IC50 [33]: 0.0046 µM
Nc1nc(N)c2nc(CNc3ccc(C(=O)NC(CCCNC(=O)c4cc(Cl)c(Cl)cc4C(=O)O)C(=O)O)cc3)cnc2n1 (stereo unspecified)	–	–	–	–	–	–	–	–	–	–	–	–	–	–	–	–	–	–	0.018	2.4	–
Nc1nc(N)c2nc(CNc3ccc(C(=O)NC(CCNC(=O)c4ccccc4C(=O)O)C(=O)O)cc3)cnc2n1 (stereo unspecified)	0.032	0.014	0.0081	0.008	> 1	0.057	0.045	0.085	0.022	0.034	0.0063	0.0067	> 1	> 1	0.0072	> 1	0.021	0.005	–	2.5	Tumor size [1]: 5.1 mm; Tumor size [5]: 1.1 mm; IC50 [9]: > 1 µM; Time [10]: 9.8 days; IC50 [38]: 0.0092 µM; IC50 [14]: > 1 µM; IC50 [21]: 0.0044 µM; IC50 [26]: 0.0098 µM; IC50 [27]: 0.086 µM; TGD [28]: 2.6 days; IC50 [30]: > 1 µM; IC50 [31]: > 0.1 µM; IC50 [32]: 0.012 µM; IC50 [33]: > 1 µM

— ChEMBL document CHEMBL1130284, “Analogues of N alpha-(4-amino-4-deoxypteroyl)-N delta-hemiphthaloyl-L-ornithine (PT523) modified in the side chain: synthesis and biological evaluation” (J Med Chem, 1997)
